Results from ChEMBL document CHEMBL5705901, “Exploiting selective BCL-2 family inhibitors to dissect cell survival dependencies and define improved strategies for cancer therapy” (Sci Transl Med, 2015).
Activity calls are given as the source filed them. No cut-off for these calls is given here.

Key:
[1] = molecular target: Apoptosis regulator Bcl-2 (Homo sapiens, UniProt P10415); test: Binding affinity to Bcl-2 (unknown origin) assessed as dissociation constant incubated for 1 hrs by TR-FRET assay
MDA-MB-231 = test: Antitumor activity against LC3 positive human MDA-MB-231 cells xenografted in SCID mouse assessed as tumor growth delay at 25 mg/kg, po administered daily for 14 days relative to control; assay type: functional; settings: time 14 day
Procedure, shortened: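 MDA-MB-231 LC3 metastatic breast cancer xenograft, 10 mice per group, with a vehicle control. Dosing: oral agent 25 mg/kg daily for 14 days; docetaxel 7.5 mg/kg iv once; combination gives both regimens. Mean tumor volumes tracked. TGImax = 100(1 − Tv/Cv) from mean treated vs control volumes. TGD = 100(T/C − 1) from median times to reach 1 cm3.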

[2] = Toxicity in po dosed SCID mouse assessed as body weight loss relative to control; assay type: organism-based; settings: in vivo
NCI-H747 = test: Synergistic antitumor activity against human NCI-H747 cells xenografted in po dosed SCID-bg mouse assessed as maximum tumor growth inhibition in presence of docetaxel relative to control; assay type: functional
Procedure, shortened: (§1)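 Xenografts dosed with oral inhibitor plus intravenous docetaxel. TGImax = 100(1 − Tv/Cv), from mean treated and control tumor volumes; TGD = 100(T/C − 1), from median times to reach 1 cm3. Group size 5 mice (NCI-H747, A549-FP3, EBC-1, OVCAR-5), 8 (NCI-H358), 10 (NCI-H1650).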

A549 = test: Synergistic antitumor activity against 3 times passaged human A549 cells xenografted in po dosed SCID mouse assessed as maximum tumor growth inhibition in presence of docetaxel relative to control; assay type: functional; procedure, shortened: as §1
[3] = Toxicity in po dosed SCID-bg mouse assessed as tolerance; assay type: organism-based; settings: in vivo
OVCAR-5 = test: Antitumor activity against human OVCAR-5 xenografted in po dosed SCID mouse assessed as tumor growth delay relative to control; assay type: functional
Procedure, shortened: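 Tumor volume-based endpoints. TGD = 100(T/C − 1), where T and C are the median times for the treated and control groups to reach 1 cm3. Groups were five mice for NCI-H747 and OVCAR-5 and eight for NCI-H358. Docetaxel was given intravenously and the test agent orally.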

NCI-H358 = test: Antitumor activity against human NCI-H358 cells xenografted in po dosed SCID mouse assessed as maximum tumor growth inhibition relative to control; assay type: functional
[4] = Toxicity in po dosed SCID mouse assessed as tolerance in presence of docetaxel; assay type: organism-based; settings: in vivo
NCI-H187 = test: Antiproliferative activity against human NCI-H187 assessed as reduction in cell viability incubated for 48 hrs by CellTiter-Glo cell vaibility assay; assay type: functional, cell-based; settings: NCI-H187, 48 h
Procedure, shortened: (§2)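 Tumour cell lines (SCLC panel and AML panel) exposed to increasing concentrations for 48 hours, then cell viability measured. Cell-killing EC50 taken from the concentration-response.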

NCI-H345 = test: Antiproliferative activity against human NCI-H345 assessed as reduction in cell viability incubated for 48 hrs by CellTiter-Glo cell vaibility assay; assay type: functional, cell-based; settings: NCI-H345, 48 h; procedure, shortened: as §2
NCI-H446 = test: Antiproliferative activity against human NCI-H446 assessed as reduction in cell viability incubated for 48 hrs by CellTiter-Glo cell vaibility assay; assay type: functional, cell-based; settings: NCI-H446, 48 h; procedure, shortened: as §2
MV4-11 = test: Antiproliferative activity against human MV4-11 assessed as reduction in cell viability incubated for 48 hrs by CellTiter-Glo cell vaibility assay; assay type: functional, cell-based; settings: MV4-11, 48 h; procedure, shortened: as §2
ML-2 = test: Antiproliferative activity against human ML-2 assessed as reduction in cell viability incubated for 48 hrs by CellTiter-Glo cell vaibility assay; assay type: functional, cell-based; settings: ML-2, 48 h; procedure, shortened: as §2
SIG-M5 = test: Antiproliferative activity against human SIG-M5 assessed as reduction in cell viability incubated for 48 hrs by CellTiter-Glo cell vaibility assay; assay type: functional, cell-based; settings: SIG-M5, 48 h; procedure, shortened: as §2
SKM-1 = test: Antiproliferative activity against human SKM-1 assessed as reduction in cell viability incubated for 48 hrs by CellTiter-Glo cell vaibility assay; assay type: functional, cell-based; settings: SKM-1, 48 h; procedure, shortened: as §2
[5] = Antiproliferative activity against human UKE-1 harboring JAK2 V617F mutant assessed as reduction in cell viability incubated for 48 hrs by CellTiter-Glo cell vaibility assay; assay type: functional, cell-based; settings: UKE1, 48 h; procedure, shortened: as §2
[6] = Antiproliferative activity against human OCI-M2 assessed as reduction in cell viability incubated for 48 hrs by CellTiter-Glo cell vaibility assay; assay type: functional, cell-based; settings: OCI-M2, 48 h; procedure, shortened: as §2
[7] = Antiproliferative activity against human OCI-M1 assessed as reduction in cell viability incubated for 48 hrs by CellTiter-Glo cell vaibility assay; assay type: functional, cell-based; settings: OCI-M1, 48 h; procedure, shortened: as §2
MDA-MB-468 = test: Induction of apoptosis in human MDA-MB-468 cells assessed as poly(ADP-ribose) polymerase cleavage incubated for 48 hrs in presence of docetaxel by immunoblot analysis; assay type: functional, cell-based
HCC1395 = test: Induction of apoptosis in human HCC1395 cells assessed as accumulation of cells with sub-G0-G1 DNA content at 1 uM incubated for 48 hrs in presence of docetaxel by flow cytometric analysis; assay type: functional, cell-based
HCC1937 = test: Induction of apoptosis in human HCC1937 cells assessed as accumulation of cells with sub-G0-G1 DNA content at 1 uM incubated for 48 hrs in presence of docetaxel by flow cytometric analysis; assay type: functional, cell-based
MX1 = test: Induction of apoptosis in human MX1 cells assessed as accumulation of cells with sub-G0-G1 DNA content at 1 uM incubated for 48 hrs in presence of docetaxel by flow cytometric analysis; assay type: functional, cell-based
[8] = Inhibition of granulocyte colony formation in human bone marrow cells at 0.1 to 20 uM incubated for 14 to 16 days by light microscopic analysis; assay type: toxicity, cell-based; settings: bone marrow cell, dose lower 0.1 µM, time lower 14 day, dose upper 20 µM, time upper 16 day
Procedure, shortened: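 Isolated human bone marrow cells cultured in semisolid medium with increasing inhibitor concentrations; granulocyte (neutrophil) colonies counted by light microscopy after 15–16 days; triplicate means with SD; Student's t test versus solvent control.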

NCI-H146 = test: Induction of apoptosis in Bcl-xl dependent human NCI-H146 cells assessed as cytochrome C release from mitochondria at 0.1 to 1000 nM incubated for 4 hrs by immunoblot analysis; assay type: functional, cell-based; settings: dose 0.1-1000 nM
Procedure, shortened: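 NCI-H146 cells were treated for 4 h with increasing concentrations. Mitochondrial and cytosolic fractions were separated, and cytochrome c in each was determined by immunoblotting.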

MEF = test: Cytotoxicity against Mcl-1 knockout MEF cells assessed as reduction in cell viability incubated for 48 hrs by CellTiter-Glo cell vaibility assay; assay type: toxicity, cell-based; settings: mouse
MCF7 = test: Synergistic antiproliferative activity against human MCF7 cells expressing luciferase assessed as reduction in cell viability by measuring bliss sum score incubated for 72 hrs in presence of docetaxel by CellTiter-Glo cell vaibility assay; assay type: functional
SK-BR-3 = test: Synergistic antiproliferative activity against human SK-BR-3 cells assessed as reduction in cell viability by measuring bliss sum score incubated for 72 hrs in presence of docetaxel by CellTiter-Glo cell vaibility assay; assay type: functional
OVCAR-8 = test: Synergistic antiproliferative activity against human OVCAR-8 cells assessed as reduction in cell viability by measuring bliss sum score incubated for 72 hrs in presence of docetaxel by CellTiter-Glo cell vaibility assay; assay type: functional

Sequence of Apoptosis regulator Bcl-2 (P10415 whole entry): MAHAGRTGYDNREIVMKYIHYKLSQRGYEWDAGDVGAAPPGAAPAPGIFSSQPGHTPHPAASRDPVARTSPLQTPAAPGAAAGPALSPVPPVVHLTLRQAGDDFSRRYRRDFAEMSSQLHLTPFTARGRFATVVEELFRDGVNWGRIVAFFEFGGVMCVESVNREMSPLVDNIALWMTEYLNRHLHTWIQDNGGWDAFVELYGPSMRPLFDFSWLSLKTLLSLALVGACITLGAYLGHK

Row | Compound | EC50 (NCI-H187) | EC50 (NCI-H345) | EC50 (NCI-H446) | EC50 (MV4-11) | EC50 (ML-2) | EC50 (SIG-M5) | EC50 (SKM-1) | EC50 [5] | EC50 [6] | EC50 [7] | Activity [8] | further results
1 | Cc1c(-c2ccc(N3CCc4cccc(C(=O)Nc5nc6ccccc6s5)c4C3)nc2C(=O)O)cnn1CC12CC3CC(CC(C3)C1)C2 | – | – | – | – | – | – | – | – | – | – | – | Ki [1]: 6 nM; Activity (MDA-MB-231): 55%; Activity [2]: < 9%; TGI (NCI-H747): 84%; TGI (A549): 74%; Activity [3]: Non-Toxic; Activity (OVCAR-5): 54%; TGI (NCI-H358): 62%; Activity [4]: Non-Toxic
2 | CC1(C)CCC(c2ccc(Cl)cc2)=C(CN2CCN(c3ccc(C(=O)NS(=O)(=O)c4ccc(N[C@H](CCN5CCOCC5)CSc5ccccc5)c(S(=O)(=O)C(F)(F)F)c4)cc3)CC2)C1 [NAVITOCLAX] | 37 nM | 300 nM | 850 nM | 40 nM | 50 nM | 11 nM | 240 nM | 50 nM | 160 nM | 410 nM | Toxic | Activity (MDA-MB-468): Active; Activity (HCC1395): Active; Activity (HCC1937): Active; Activity (MX1): Active
3 | CN(C)CC#Cc1ccc(OCCCc2sc(N3CCc4cccc(C(=O)Nc5nc6ccccc6s5)c4C3)nc2C(=O)O)c(F)c1 [A-1155463] | 180 nM | > 10000 nM | 200 nM | > 5000 nM | > 5000 nM | > 5000 nM | > 5000 nM | 490 nM | 100 nM | 230 nM | Non-Toxic | Activity (NCI-H146): Active; Activity (MEF): Toxic; Activity_index (MCF7): 63; Activity_index (SK-BR-3): 101; Activity_index (OVCAR-8): 159
